Assay results from ChEMBL document CHEMBL4382252, “1,4-Benzodioxane Lignans: An Efficient, Asymmetric Synthesis of Flavonolignans and Study of Neolignan Cytotoxicity and Antiviral Profiles” (J Nat Prod, 2018).

Legend:
Hepatitis C virus = experiment: Antiviral activity against HCV JFH-1 infected in human Huh7.5.1 cells assessed as reduction in NS3/NS5A expression by Western blot analysis; assay type: functional, organism-based, Hepacivirus hominis
In short: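 Huh7.5.1 human hepatoma cells infected with HCV (JFH-1) at MOI 0.05 for 5 h; inoculum then replaced with fresh medium containing compound, three concentrations each. DMSO solvent control ≤0.5% final. Lysates run on SDS-PAGE and Western blotted for NS3 and NS5A, reprobed for actin as loading control. IC50 estimated from pixel intensity of viral protein bands.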

[1] = (§1) Cytotoxicity against human Huh7.5.1 cells after 72 hrs by ATPlite assay; assay type: cell-based; settings: Huh7.5.1 cells
In short: (§2)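 Compounds in DMSO added to cells at a range of concentrations. ATP measured by ATPlite after 72 h. DMSO held at 0.5% final in all wells, including controls. Triplicate per concentration. CC50 obtained by log-transforming doses and fitting a variable-slope four-parameter regression.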

[2] = Selectivity index, ratio of CC50 for human Huh7.5.1 cells to IC50 for HCV JFH1 infected in human Huh7.5.1 cells; assay type: toxicity, cell-based; settings: for selectivity ratio: Huh7.5.1 cells, HCV JFH1-infected Huh7.5.1 cells, read-out: Ratio CC50/IC50
Huh7.5.1 = experiment: as §1; assay type: cell-based; settings: huh7.5.1, 72 h; in short: as §2
[3] = Hepatitis C virus, JFH-1, Huh-7.5.1

Compound	IC50 (Hepatitis C virus; [3])	CC50 at 72 h [1]	selectivity ratio [2]	IC50 (Hepatitis C virus)	CC50 (Huh7.5.1)	Ratio CC50/IC50 [2]
COc1cc([C@H]2Oc3cc([C@H]4Oc5cc(O)cc(O)c5C(=O)[C@@H]4O)ccc3O[C@@H]2CO)ccc1O [SILYBIN A]	50 µM	80 µM	1.6	–	–	–
C=CCc1cc(OC)c2c(c1)O[C@H](c1ccc3c(c1)OCO3)[C@@H](C)O2	20 µM	> 125 µM	> 6.25	–	–	–
SILYMARIN	–	–	–	80 µM	100 µM	1.25
COc1cc([C@H]2Oc3cc(/C=C/CO)cc(OC)c3O[C@@H]2CO)cc(OC)c1O	200 µM	464 µM	2.32	–	–	–
COc1cc([C@H]2Oc3cc(/C=C/CO)cc(OC)c3O[C@@H]2C)cc(OC)c1OC	50 µM	129 µM	2.57	–	–	–
C=CCc1cc(OC)c2c(c1)O[C@H](c1cc(OC)c(OC)c(OC)c1)[C@@H](C)O2	30 µM	36.2 µM	1.21	–	–	–
COc1cc([C@@H]2Oc3cc([C@H]4Oc5cc(O)cc(O)c5C(=O)[C@@H]4O)ccc3O[C@H]2CO)ccc1O [SILYBIN B]	50 µM	68.7 µM	1.37	–	–	–
COc1cc(C2Oc3cc([C@H]4Oc5cc(O)cc(O)c5C(=O)[C@@H]4O)ccc3OC2CO)ccc1O (stereo not given in full) [SILIBININ]	60 µM	80 µM	1.33	–	–	–
COc1cc([C@H]2Oc3cc(/C=C/C=O)cc(OC)c3O[C@@H]2C)cc(OC)c1OC	25 µM	47.6 µM	1.91	–	–	–
COc1cc([C@H]2Oc3cccc(OC)c3O[C@@H]2C)cc(OC)c1OC	40 µM	50.2 µM	1.25	–	–	–
